Reference: paper PMC6555264 (Infection and Drug Resistance, 2019)
Several values for one entry are separate records, joined by “and”; a condition that tells them apart may be missing. Identical values can stand only once.

Assays:
[1] = test system: A. baumannii; test: Broth microdilution MIC, alone and with AR-12; assay type: cell-based, Acinetobacter baumannii; settings: for MIC: strain 34299 (JMI Laboratories), drug alone; for fold reduction of MIC in the presence of 4 μg/ml of AR-12: MDR A. baumannii (2 out of 4 strains tested); for MIC (4 µg/ml AR-12): strain 34299, with 4 µg/ml AR-12
Method in brief: (§1)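 Colonies from Mueller-Hinton II agar (37°C, overnight) were suspended in PBS, sized by OD600 and diluted in CAMHB, giving a final inoculum of 5×10^5 CFU/ml. Single-drug MICs: 96-well round-bottom plates, static 37°C for 18–24 h, growth scored visually. Checkerboard: twofold polymyxin B or colistin (0.13–64 or 128 μg/ml) against twofold test compound (1–64 or 128 μg/ml; DMSO stock), incubated 16–20 h.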

[2] = test system: B. mallei; assay type: cell-based, Burkholderia mallei
[3] = test system: B. pseudomallei; assay type: cell-based, Burkholderia pseudomallei
[4] = test system: Enterobacter cloacae; assay type: cell-based
[5] = test system: K. pneumoniae; test: Broth microdilution MIC, alone and with AR-12; assay type: cell-based, Klebsiella pneumoniae; settings: for MIC: drug alone; for MIC (4 µg/ml AR-12): with 4 µg/ml AR-12
Method in brief: as §1

[6] = test system: Proteus mirabilis; assay type: cell-based
[7] = test system: Providencia stuartii; assay type: cell-based
[8] = test system: Serratia marcescens; assay type: cell-based
[9] = test system: panel of MDR Gram-negative pathogenic bacterial strains; test: Broth dilution MIC, whole panel; assay type: cell-based; settings: for fold reduction of MIC in the presence of AR-12: certain polymyxin-resistant Gram-negative bacterial strains
Method in brief: as §1

[10] = test system: A. baumannii strains and K. pneumoniae strains; test: Dansyl polymyxin permeability assay; assay type: cell-based; settings: increasing concentrations of AR-12; depending on the strain; DP 0.6 μM
Method in brief: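 Log-phase cells (overnight culture subcultured 1:100 for 2–3 h) were pelleted at 0.5 OD-equivalent and resuspended in 1 ml of 5 mM HEPES at room temperature. Fluorescence was read at room temperature (ex 320, em 500 nm), with cell-free wells subtracted. Two or more repeats.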

[11] = test system: A. baumannii and K. pneumoniae strains; test: N-phenyl-1-naphthylamine; assay type: cell-based; settings: AR-12 4 μg/ml and 8 μg/ml
Method in brief: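 Cell suspensions were prepared as for the dansyl polymyxin assay (log phase, in 5 mM HEPES). Cells were added at 1:4 to a HEPES/NPN/test compound mix, in triplicate. Fluorescence was read at room temperature (ex 355, em 405 nm), with cell-free wells subtracted. Two or more independent repeats.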

[12] = Pharmacokinetic study in mice, oral; assay type: in vivo, Balb/c mice
Method in brief: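 Female Balb/c mice received a single oral dose of test compound at 80 mg/kg, formulated at 8 mg/mL in 10% Solutol HS 15. Plasma was sampled at 0, 0.5, 1, 2, 4, 8, 10 and 24 h, with 3 mice per time point. Drug levels were quantified by HPLC.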

[13] = Maximum tolerated dose in mice; assay type: in vivo; settings: p.o.
[14] = Protein binding in mice; assay type: in vitro ADME
[15] = test system: cyclooxygenase 2 (COX-2); settings: eukaryotic host; cited from earlier work
[16] = test system: Francisella strains; settings: cited from earlier work
[17] = test system: Francisella tularensis and F. novicida in THP-1 macrophages; settings: cited from earlier work
[18] = test system: ampicillin and kanamycin-resistant E. coli strain; settings: laboratory-generated ampicillin and kanamycin-resistant E. coli; cited from earlier work
[19] = test system: MDR clinical isolate of N. gonorrhoeae; settings: cited from earlier work
[20] = test system: A. baumannii; test: Bacterial growth assay; assay type: cell-based, Acinetobacter baumannii
Method in brief: (§2)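 Cultures were grown overnight (~16 h) in CAMHB at 37°C with shaking, then subcultured 1:100 for 2–3 h to log phase. 5×10^5 CFU/ml were dispensed into CAMHB wells holding preset drug concentrations, in triplicate. Plates were shaken at 37°C, with OD600 read automatically every 15 min for 24 h. Two or more independent repeats.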

[21] = test system: K. pneumoniae; test: Bacterial growth assay; assay type: cell-based, Klebsiella pneumoniae
Method in brief: as §2

[22] = strain 30835 (JMI Laboratories)

## NCC(=O)Nc1ccc(-n2nc(C(F)(F)F)cc2-c2ccc3c(ccc4ccccc43)c2)cc1 [AR-12]
[1]
  MIC: >128 µg/mL
[2]
  MIC: >128 µg/mL
[3]
  MIC: >128 µg/mL
[4]
  MIC: >64 µg/mL
[5]; strain 0010 (CDC)
  MIC: >64 µg/mL
[5]; strain 101434 (USAMRIID)
  MIC: >64 µg/mL
[5]; strain 101522 (USAMRIID)
  MIC: >64 µg/mL
[5]; strain 101783 (USAMRIID)
  MIC: >64 µg/mL
[6]
  MIC: >64 µg/mL
[7]
  MIC: >64 µg/mL
[8]
  MIC: >64 µg/mL
[9]; combination with polymyxin B or colistin
  lowest AR-12 concentration at which the potentiating activity was observed for majority of the MDR strains: 4 µg/mL
[9]; panel of MDR pathogens, tested upto 64 µg/ml
  MIC of AR-12 alone: > 64 µg/mL
[10]
  enhancement of dansyl polymyxin B (DP) fluorescence: 25–50 fold
[11]
  effect on NPN fluorescence (outer membrane permeability): increased the fluorescence of NPN
[12]
  bioavailability: poor
[12]; 80 mg/kg, p.o., q.d.
  AUC (0–24 hrs): 41400 ng·h/mL
  Cmax: 2100 ng/mL
  Tmax: 10 h
  plasma levels sustained over a 24 hrs period: 1.5–2.1 μg/mL and ~ 2 μg/mL
[13]
  maximum tolerated dose: 100 mg/kg
[14]
  protein bound: 99%
[15]
  COX-2 inhibitory activities: devoid of cyclooxygenase 2 (COX-2) inhibitory activities
[16]
  direct antibacterial activity: did not have any direct antibacterial activity
[17]
  intracellular survival of bacteria in macrophages: inhibit the intracellular survival
[18]
  bacterial growth: significantly inhibited the growth
[19]
  bacterial proliferation: reduced the proliferation

## polymyxin B
[1]
  fold reduction of MIC in the presence of 4 μg/ml of AR-12: 4–16 fold
  MIC: 16 µg/mL
  MIC (4 µg/ml AR-12): ≤2 µg/mL
[2]
  MIC: 128 µg/mL
  MIC (4 µg/ml AR-12): 128 µg/mL
[3]
  MIC: >128 µg/mL
  MIC (4 µg/ml AR-12): >128 µg/mL
[5]; strain 0010 (CDC)
  MIC: 2 µg/mL
[5]; strain 0010
  MIC (4 µg/ml AR-12): 2 µg/mL
[5]; [22]
  MIC: 128 µg/mL
[5]; strain 30835
  MIC (4 µg/ml AR-12): ≤2 µg/mL
[5]; strain 101434 (USAMRIID)
  MIC: 64 µg/mL
[5]; strain 101434
  MIC (4 µg/ml AR-12): 16 µg/mL
[5]; strain 101522 (USAMRIID)
  MIC: 64 µg/mL
[5]; strain 101783 (USAMRIID)
  MIC: >64 µg/mL
[5]; strain 101783
  MIC (4 µg/ml AR-12): 2 µg/mL
[6]
  MIC: >64 µg/mL
  MIC (4 µg/ml AR-12): 64 µg/mL and >64 µg/mL
[7]
  MIC: >64 µg/mL
  MIC (4 µg/ml AR-12): >64 µg/mL
[8]
  MIC: >64 µg/mL
  MIC (4 µg/ml AR-12): >64 µg/mL and 64 µg/mL
[9]
  fold reduction of MIC in the presence of AR-12: 4–60 fold

## colistin
[1]
  fold reduction of MIC in the presence of 4 μg/ml of AR-12: 4–16 fold
  MIC: >64 µg/mL
  MIC (4 µg/ml AR-12): 4 µg/mL
[4]
  MIC (4 µg/ml AR-12): 16 µg/mL
[5]; MDR K. pneumoniae (polymyxin B 7 out of 7, colistin 5 out of 7 strains tested)
  fold reduction of MIC in the presence of 4 μg/ml of AR-12: 4–60 fold
[5]; strain 0010 (CDC)
  MIC: 8 µg/mL
[5]; strain 0010
  MIC (4 µg/ml AR-12): 8 µg/mL
[5]; [22]
  MIC: >64 µg/mL
[5]; strain 30835
  MIC (4 µg/ml AR-12): 16 µg/mL
[5]; strain 101434 (USAMRIID)
  MIC: >64 µg/mL
[5]; strain 101434
  MIC (4 µg/ml AR-12): 16 µg/mL
[5]; strain 101522 (USAMRIID)
  MIC: >64 µg/mL
[5]; strain 101522
  MIC (4 µg/ml AR-12): 8 µg/mL
[5]; strain 101783 (USAMRIID)
  MIC: >64 µg/mL
[5]; strain 101783
  MIC (4 µg/ml AR-12): 1 µg/mL
[6]
  MIC: >64 µg/mL
  MIC (4 µg/ml AR-12): >64 µg/mL
[7]
  MIC: >64 µg/mL
  MIC (4 µg/ml AR-12): >64 µg/mL
[8]
  MIC: >64 µg/mL
  MIC (4 µg/ml AR-12): >64 µg/mL
[9]
  fold reduction of MIC in the presence of AR-12: 4–60 fold
[20]; MDR A. baumannii 34299, colistin alone
  colistin concentration giving growth inhibition: > 32 µg/mL
[20]; MDR A. baumannii 34299, in the presence of 4 μg/ml AR-12
  colistin concentration giving growth inhibition: 1 µg/mL
[20]; polymyxin sensitive ATCC A. baumannii 19606, colistin alone
  colistin concentration giving growth inhibition: 0.5 µg/mL
[20]; polymyxin sensitive ATCC A. baumannii 19606, in the presence of 4 μg/ml AR-12
  colistin concentration giving growth inhibition: 0.015 µg/mL
[21]; MDR K. pneumoniae 30835, colistin alone
  colistin concentration giving growth inhibition: 8 µg/mL
[21]; MDR K. pneumoniae 30835, in the presence of 4 μg/ml AR-12
  colistin concentration giving growth inhibition: 1 µg/mL
[21]; polymyxin sensitive ATCC K. pneumoniae 13833, colistin alone
  colistin concentration giving growth inhibition: 2 µg/mL
[21]; polymyxin sensitive ATCC K. pneumoniae 13833, in the presence of 4 μg/ml AR-12
  colistin concentration giving growth inhibition: 0.125 µg/mL
